Experimental data taken from ChEMBL document CHEMBL3259603, “Antiprotozoal activity and DNA binding of N-substituted N-phenylbenzamide and 1,3-diphenylurea bisguanidines” (Eur J Med Chem, 2014).
Active and inactive are the calls of the source. The calls are words filed in the database; no cut-off is given here.

Assays:
[1] = system: Trypanosoma brucei rhodesiense; test: Antimicrobial activity against trypomastigote stage of Trypanosoma brucei rhodesiense STIB900 infected in rat L6 cells after 96 hrs by Alamar Blue assay; assay type: functional, organism-based; details: STIB900, L6, 96 h
How it was run: (§1)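 Alamar blue-based viability assays were run on bloodstream T. b. rhodesiense STIB900 and on rat skeletal myoblast L6 cells. Podophyllotoxin was the reference drug for L6.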

[2] = Selectivity index, ratio of CC50 for rat L6 cells to IC50 for Plasmodium falciparum NF54
Plasmodium falciparum = test: Antimicrobial activity against intraerythrocytic stage of Plasmodium falciparum NF54 infected in human erythrocytes by [3H]hypoxanthine incorporation assay; assay type: functional, organism-based
How it was run: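 Erythrocytic P. falciparum NF54 (chloroquine-sensitive) was tested with a [³H]hypoxanthine incorporation read-out.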

[3] = Selectivity index, ratio of CC50 for rat L6 cells to IC50 for Trypanosoma brucei rhodesiense; assay type: functional
How it was run: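 Selectivity index was calculated as L6 CC₅₀ divided by the T. b. rhodesiense IC₅₀, both from the Alamar blue assays.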

[4] = Cytotoxicity against rat L6 cells; assay type: cell-based; how it was run: as §1
[5] = Selectivity ratio of K for 5'-biotin-CGAATTCGTCTCCGAATTCG-3' hairpin DNA (unknown origin) to K for 5'-biotin-CATATATATCCCCATATATATG-3' hairpin DNA (unknown origin)
[6] = Binding affinity to 5'-biotin-CGAATTCGTCTCCGAATTCG-3' hairpin DNA (unknown origin) after 5 mins by SPR analysis
How it was run: (§2)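 SPR at 25 °C in MES buffer (10 mM MES, 1 mM EDTA, 100 mM NaCl, 0.005% P20, pH 6.25). Biotinylated hairpins were captured on streptavidin chips to about 400 RU, with a blank reference flow cell. A compound dilution series (from 5 mM stocks) was injected at 20 µL/min with 5 min association and 5 min dissociation. Surfaces were regenerated with 200 mM NaCl/10 mM NaOH. Equilibrium constants came from fits to a one- or two-site model.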

[7] = system: Trypanosoma brucei rhodesiense; test: Antimicrobial activity against bloodstream form of Trypanosoma brucei rhodesiense STIB900 infected in acute HAT NMRI mouse model assessed as mean day of relapse at 20 mg/kg, ip administered for 4 days; assay type: functional; details: route intraperitoneal
How it was run: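 Acute-stage mouse model infected with T. b. rhodesiense STIB900, in groups of four mice. Compound was formulated in 100% DMSO and diluted 10-fold in distilled water. It was given on four consecutive days from day 3 post-infection at 0.1 mL/10 g. Three infected mice were left untreated. Parasitaemia was checked in tail-blood smears up to day 60; relapse-free mice were counted as cured. Mean relapse day is the post-infection day of relapse.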

[8] = Binding affinity to 5'-biotin-CGCGCGCGTTTTCGCGCGCG-3' hairpin DNA (unknown origin) hairpin DNA after 5 mins by SPR analysis; how it was run: as §2
[9] = Binding affinity to 5'-biotin-CATATATATCCCCATATATATG-3' hairpin DNA (unknown origin) after 5 mins by SPR analysis; how it was run: as §2
Mus musculus = test: Acute toxicity in NMRI mouse infected with bloodstream form of Trypanosoma brucei rhodesiense STIB900 at 20 mg/kg, ip administered for 4 days; assay type: organism-based; set-up: dose 20 mg/kg, route intraperitoneal; details: in vivo, 96 h
[10] = system: Trypanosoma brucei rhodesiense; test: Antimicrobial activity against bloodstream form of Trypanosoma brucei rhodesiense STIB900 infected in acute HAT NMRI mouse model assessed as mean day of relapse at 50 mg/kg, po administered for 4 days; assay type: functional
[11] = system: Trypanosoma brucei rhodesiense; test: Antimicrobial activity against bloodstream form of Trypanosoma brucei rhodesiense STIB900 infected in acute HAT NMRI mouse model assessed as mean day of relapse at 5 mg/kg, ip administered for 4 days; assay type: functional; details: route intraperitoneal
Trypanosoma brucei = test: Antimicrobial activity against Trypanosoma brucei GVR35 infected in NMRI mouse late stage model at 20 mg/kg, ip administered for 5 days; assay type: functional, organism-based; set-up: dose 20 mg/kg

Structure (SMILES)	IC50 [1]	Ratio CC50/IC50 [2]	IC50 (Plasmodium falciparum)	Ratio CC50/IC50 [3]	CC50 [4]	Selectivity ratio [5]	K [6]	Time [7]	K [8]	K [9]	Activity (Mus musculus)	Time [10]	Time [11]	Activity (Trypanosoma brucei)
C/N=C(\N)Nc1ccc(NC(=O)Nc2ccc(N/C(N)=N/C)cc2)cc1.Cl	0.264 µM	922	0.192 µM	670	177 µM	–	–	–	–	–	–	–	–	–
C/N=C(\N)Nc1ccc(NC(=O)c2ccc(N/C(N)=N/C)cc2)cc1.Cl	0.177 µM	169	1.02 µM	977	173 µM	–	–	–	–	–	–	–	–	–
CC(C)/N=C(\N)Nc1ccc(NC(=O)c2ccc(N/C(N)=N/C(C)C)cc2)cc1.Cl	0.011 µM	231	0.446 µM	9364	103 µM	2.5	9.8 ×10⁵ /M	>60 days	< 1 ×10⁵ /M	4 ×10⁵ /M	–	–	–	–
N/C(=N\OC1CCCCO1)Nc1ccc(NC(=O)c2ccc(N/C(N)=N/OC3CCCCO3)cc2)cc1 (configuration not stated)	51.4 µM	–	42.6 µM	–	160 µM	–	–	–	–	–	–	–	–	–
CC(C)/N=C(\N)Nc1ccc(NC(=O)Nc2ccc(N/C(N)=N/C(C)C)cc2)cc1.Cl	0.049 µM	288	0.437 µM	2571	126 µM	–	–	10 days	–	–	Toxic	–	–	–
N/C(=N\OCc1ccccc1)Nc1ccc(NC(=O)c2ccc(N/C(N)=N/OCc3ccccc3)cc2)cc1	3.13 µM	–	2.83 µM	–	6.6 µM	–	–	–	–	–	–	–	–	–
N/C(=N\O)Nc1ccc(NC(=O)c2ccc(N/C(N)=N/O)cc2)cc1	4.88 µM	–	3.58 µM	–	100 µM	–	–	–	–	–	–	–	–	–
N=C(N)Nc1ccc(NC(=O)c2ccc(NC(=N)N)cc2)cc1	–	–	–	–	–	–	–	–	–	–	–	>60 days	>60 days	inactive
CO/N=C(\N)Nc1ccc(NC(=O)c2ccc(N/C(N)=N/OC)cc2)cc1	56 µM	–	7.49 µM	–	141 µM	–	–	–	–	–	–	–	–	–
CC/N=C(\N)Nc1ccc(NC(=O)Nc2ccc(N/C(N)=N/CC)cc2)cc1.Cl	0.09 µM	292	0.397 µM	1289	116 µM	–	0.19 ×10⁵ /M	18.3 days	–	0.15 ×10⁵ /M	Toxic	–	–	–
Nc1nc(N)nc(Nc2ccc([As]3SCC(CO)S3)cc2)n1 (configuration not stated) [MELARSOPROL]	–	–	–	>1000	–	–	–	–	–	–	–	–	–	–
CC/N=C(\N)Nc1ccc(NC(=O)c2ccc(N/C(N)=N/CC)cc2)cc1.Cl	0.009 µM	509	0.232 µM	13111	118 µM	1.5	8.1 ×10⁵ /M	>60 days	< 1 ×10⁵ /M	5.2 ×10⁵ /M	–	–	–	–
